The subject of data set [1] is GFP reporter strain of Mtb (Mtb pMSp12: GFP). The format is cell-based, Mycobacterium tuberculosis.
The subject of another data set is Vero cell line. As to the kind of experiment: MTT cytotoxicity assay, Vero cells. The format is cell-based. To be noted: 48 h. In outline:
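Vero cells plated at 3.0 × 10³ cells/well, 24 h at 37 °C, 5% CO2. Then 48 h exposure to test compound at 1, 5 or 10 µM in 0.15% DMSO, triplicate technical repeats. Positive control was 0.2% Triton X-100 for 15 min. Cells PBS-rinsed, MTT 0.5 mg/ml final for 4 h, formazan dissolved in DMSO. Absorbance 560 nm against 630 nm background; survival vs untreated cells; SD, n = 3.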

Data set [2] is described as follows: MTT cytotoxicity assay, BJ-5ta cells. The data set is classed as cell-based, Human. The note with it: human, BJ-5ta cells (hTERT immortalized human skin fibroblasts). In outline: (§1)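 BJ-5ta fibroblasts seeded at 1.8 × 10⁴ cells/well, 24 h at 37 °C, 5% CO2. Then exposed 48 h to test compound at 1, 5 or 10 µM in 0.15% DMSO, 3 technical repeats. Dead-cell control was 0.2% Triton X-100 for 15 min. After PBS rinses, MTT 0.5 mg/ml final for 4 h, formazan dissolved in DMSO. A560 minus A630, DMSO-blank-corrected, % of untreated cells; mean ± SD.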
In general terms: Tetrazolium dyes change colour on reduction, which living cells bring about.

Data set [3] relates to BJ-5ta (hTERT immortalized Human skin fibroblasts). The data set can be described thus: MTT cytotoxicity assay, BJ-5ta cells. The format is cell-based. To be noted: BJ-5ta, 48 h, MTT. In outline: as §1
Another data set concerns H37Rv strain of Mtb. To be noted: H37Rv strain of Mtb in vitro; cited from earlier work.

Converted amounts (≈) assume the structure as drawn. “And” between values parts separate entries of the source, which are not always exact repeats. Equal values may be shown once. “Also recorded” adds a separate entry of the source. Read-outs that look alike come from different tables or passages of the source.

As a reminder, the viability is a read-out of living cells in per cent, often relative to untreated cells. One may read the MIC as the lowest concentration found to suppress growth.

In data set [1], `c1ccc(Nc2ncnc3[nH]ccc23)cc1` [Compound 1, N-phenyl-7H-pyrrolo[2,3-d]pyrimidin-4-amine] had an MIC90 of 62.5 µM (≈ 13.1 µg/mL).

As to `Fc1cccc(Nc2ncnc3[nH]ccc23)c1` [Compound 3, N-(3-fluorophenyl)-7H-pyrrolo[2,3-d]pyrimidin-4-amine], in data set [1], the MIC90 is above 125 µM.

With `Brc1ccc(Nc2ncnc3[nH]ccc23)cc1` [Compound 10, N-(4-bromophenyl)-7H-pyrrolo[2,3-d]pyrimidin-4-amine], in data set [1], the MIC90 is 3.9 µM and 3.90 µM.

In the case of `c1ccc(Oc2ccc(Nc3ncnc4[nH]ccc34)cc2)cc1` [Compound 11, N-(4-phenoxyphenyl)-7H-pyrrolo[2,3-d]pyrimidin-4-amine], the MIC90 was 0.488 µM (≈ 0.148 µg/mL) in data set [1] and 0.488 in data set [1] ([…], no unit printed in the conclusion). Besides, the “Cytotoxicity (in words)” value in the data set with Vero cell line was “no potential cytotoxicity risk”; in the data set with Vero cell line (listed as N-(4-phenoxy phenyl)-7H-pyrrolo[2,3-d]pyrimidin-4-amine) it was “non-cytotoxic”; in data set [3], “weakly cytotoxic; also recorded: weak cytotoxicity”. Besides, in the data set on Vero cell line (highest concentration tested (1, 5, 10 µM tested)), the Cell viability reduction entry is “no cell viability reduction observed”. Besides, the viability at 48 h, 1 µM in data set [2] was found to be 115%.

As to `c1nc(Nc2ccc(N3CCOCC3)cc2)c2cc[nH]c2n1` [Compound 15, N-(4-morpholinophenyl)-7H-pyrrolo[2,3-d]pyrimidin-4-amine], the MIC90 in data set [1] was 3.906 µM and 3.90 µM.

`c1ccc(CCCNc2ncnc3[nH]ccc23)cc1` [Compound 22, N-(3-phenylpropyl)-7H-pyrrolo[2,3-d]pyrimidin-4-amine]: the MIC90 in data set [1] is 14.45 µM (≈ 3.65 µg/mL).

As to `c1ccc(CCCCNc2ncnc3[nH]ccc23)cc1` [Compound 23, N-(4-phenylbutyl)-7H-pyrrolo[2,3-d]pyrimidin-4-amine], in data set [1], the MIC90 was 3.713 µM and 3.71 µM.

In data set [1], `OCCNCCNc1ncnc2[nH]ccc12` [Compound 26, 2-((2-((7H-pyrrolo[2,3-d]pyrimidin-4-yl)amino)ethyl)amino)ethan-1-ol] returned an MIC90 of 125 µM (≈ 27.7 µg/mL).

In data set [1], `CC(C)OCCCNc1ncnc2[nH]ccc12` [Compound 27, N-(3-isopropoxypropyl)-7H-pyrrolo[2,3-d]pyrimidin-4-amine] gave an MIC90 of 125 µM (≈ 29.3 µg/mL).

Take `CO[C@H]1/C=C/O[C@@]2(C)Oc3c(C)c(O)c4c(O)c(c(/C=N/N5CCN(C)CC5)c(O)c4c3C2=O)NC(=O)/C(C)=C\C=C\[C@H](C)[C@H](O)[C@@H](C)[C@@H](O)[C@@H](C)[C@H](OC(C)=O)[C@@H]1C` [RF, rifampicin]: in the data set on H37Rv strain of Mtb, the MIC is on record as 0.09 µM (≈ 0.0741 µg/mL).

In data set [1], “N-(2-methoxy-4-nitrophenyl)-7H-pyrrolo[2,3-d]pyrimidin-4-amine [Compound 14]” showed an MIC90 above 125 µM.

In data set [1], “N-(3-(trifluoromethyl)phenyl)-7,7a-dihydro-1H-pyrrolo[2,3-d]pyrimidin-4-amine [Compound 4]” yielded an MIC90 of 62.5 µM.

“N-(3-morpholinopropyl)-7H-pyrrolo[2,3-d]pyrimidin-4-amine [Compound 28]”: the MIC90 in data set [1] is on record as 125 µM.

In turn, “N-(3-nitrophenyl)-7H-pyrrolo[2,3-d]pyrimidin-4-amine [Compound 13]” yielded an MIC90 in data set [1] of 62.5 µM.

Source of the values: article PMC9124159 (Molecular Diversity, 2022).
